Laboratory results: ChEMBL document CHEMBL2062521, “Discovery of 1-(β-amino substituted-β-alanyl)-N,N-dimethylindoline-2-carboxamides as novel nonpeptide antagonists of nociceptin/orphanin FQ receptor: efficient design, synthesis, and structure-activity relationship studies” (Eur J Med Chem, 2012)
pIC50, pKi: −log10 of the molar value. The source made the active and inactive calls. The rule behind the calls is not given here.

Experiments:
[1] = Half life in human liver microsomes by HPLC/MS/MS analysis; type: ADME, Microsome
[2] = target: Mu-type opioid receptor (Homo sapiens, UniProt P35372); assay: Displacement of [3H]DAMGO from human recombinant MOP receptor expressed in CHO-K1 cells after 45 mins by scintillation proximity assay; type: cell-based
Sequence of Mu-type opioid receptor (P35372 whole entry): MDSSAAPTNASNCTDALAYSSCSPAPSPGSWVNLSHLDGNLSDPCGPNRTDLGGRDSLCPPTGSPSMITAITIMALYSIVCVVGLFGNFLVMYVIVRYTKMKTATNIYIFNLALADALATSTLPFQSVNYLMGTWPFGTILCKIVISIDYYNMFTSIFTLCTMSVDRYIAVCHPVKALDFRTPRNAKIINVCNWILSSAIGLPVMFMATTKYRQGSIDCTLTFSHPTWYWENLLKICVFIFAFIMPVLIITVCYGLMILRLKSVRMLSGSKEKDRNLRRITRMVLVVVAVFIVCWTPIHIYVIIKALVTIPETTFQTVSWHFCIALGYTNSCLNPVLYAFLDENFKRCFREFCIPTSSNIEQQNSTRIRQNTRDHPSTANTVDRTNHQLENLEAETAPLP

[3] = species on record: Homo sapiens; assay: Selectivity ratio of Ki for human recombinant MOP receptor to Ki for human recombinant ORL1 receptor
[4] = target: T1, Nociceptin receptor (Homo sapiens, UniProt P41146); assay: Displacement of [3H]N/OFQ from human recombinant ORL1 receptor expressed in HEK293 cells after 45 mins by scintillation proximity assay; type: cell-based
T1 sequence (P41146 whole entry): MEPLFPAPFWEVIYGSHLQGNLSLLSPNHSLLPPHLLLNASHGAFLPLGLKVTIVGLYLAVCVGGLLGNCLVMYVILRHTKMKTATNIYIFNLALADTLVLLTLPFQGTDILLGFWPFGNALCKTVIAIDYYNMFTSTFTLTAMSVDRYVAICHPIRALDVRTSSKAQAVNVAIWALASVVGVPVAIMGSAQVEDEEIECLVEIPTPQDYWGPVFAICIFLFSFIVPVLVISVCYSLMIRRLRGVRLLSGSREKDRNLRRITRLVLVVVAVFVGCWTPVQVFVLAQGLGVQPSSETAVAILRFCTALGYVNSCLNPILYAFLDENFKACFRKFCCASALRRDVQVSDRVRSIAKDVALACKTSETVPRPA
Summary of the method: (§1)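 Compound at 10^-11–10^-5 M (six 10-fold steps), duplicates; nonspecific binding with 1 µM N/OFQ. IC50 by nonlinear regression, Ki by Cheng–Prusoff; percent inhibition reported at 1 µM.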

[5] = target: T1, Nociceptin receptor; assay: Antagonist activity at human recombinant ORL1 receptor expressed in HEK293 cells assessed as inhibition of N/OFQ-induced [35S]GTPgammaS binding to alpha-unit of G-protein after 1.5 hrs by scintillation counting; type: functional, cell-based
Summary of the method: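 Membranes from HEK-293 cells expressing hNOP receptor, incubated 1.5 h at 25 °C with 10 nM N/OFQ and compound at six concentrations (0.1 nM–10 µM) in 20 mM HEPES pH 7.4, 100 mM NaCl, 5 mM MgCl2, 1 mM EDTA, 5 µM GDP, 400 pM [35S]GTPγS, WGA-SPA beads. Duplicates; NSB with 10 µM unlabelled GTPγS; basal without ligands.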

[6] = target: T1, Nociceptin receptor; assay: Displacement of [3H]N/OFQ from human recombinant ORL1 receptor expressed in HEK293 cells at 1 uM after 45 mins by scintillation proximity assay; type: cell-based; summary of the method: as §1

| Structure (SMILES) | half-life [1] [min] | pKi [2] | Ratio Ki [3] | pKi [4] | pIC50 [5] | inhibition [6] |
| --- | --- | --- | --- | --- | --- | --- |
| Cc1cccc(C)c1C1CCN(CCC(=O)N2c3ccccc3C[C@H]2C(=O)N(C)C)CC1 | 19 | 7.09 | 86 | 9.02 | 7.92 | – |
| CN(C)C(=O)[C@@H]1Cc2ccccc2N1C(=O)CCN1CC2CCC(C1)C2c1ccccc1 (stereo not given in full) | 10 | 7.55 | – | < 6.60 | – | 23% |
| CN(C)C(=O)C1Cc2ccccc2N1C(=O)CCN1CCN(c2ccccc2)CC1 (racemic) | – | 6.40 | – | < 6.60 | 4.32 | 43% |
| CN(C)C(=O)C1Cc2ccccc2N1C(=O)CCN1CCN(C2CCCC2)CC1 (racemic) | – | – | – | < 6.60 | – | 3% |
| CC(c1ccccc1)N1CCN(CCC(=O)N2c3ccccc3CC2C(=O)N(C)C)CC1 (racemic) | – | < 6.35 | – | < 6.60 | – | 21% |
| CN(C)C(=O)C1Cc2ccccc2N1C(=O)CCN1CCC(c2ccccc2C(F)(F)F)CC1 (racemic) | – | – | – | 7.50 | – | – |
| CN(C)C(=O)[C@@H]1Cc2ccccc2N1C(=O)CCN1CCC(c2ccc(F)cc2)CC1 | 82 | 6.62 | – | 8.01 | 6.97 | – |
| CN(C)C(=O)C1Cc2ccccc2N1C(=O)CCN1CC[C@@H]2c3ccccc3CC[C@@H]2C1 (mixture of isomers) | – | – | – | < 6.60 | – | 33% |
| CCCC(C)N1CCN(CCC(=O)N2c3ccccc3CC2C(=O)N(C)C)CC1 (racemic) | – | < 6.35 | – | < 6.60 | – | 40% |
| CN(C)C(=O)C1Cc2ccccc2N1C(=O)CCN1CCN(C2CCCCCC2)CC1 (racemic) | – | – | – | < 6.60 | – | 12% |
| CN(C)C(=O)C1Cc2ccccc2N1C(=O)CCN1CCC(N2CCCCC2)CC1 (racemic) | – | < 6.35 | – | < 6.60 | – | inactive |
| CN(C)C(=O)C1Cc2ccccc2N1C(=O)CCN1Cc2cccc3cccc(c23)C1 (racemic) | – | – | – | < 6.60 | – | 15% |
| CN(C)C(=O)C1Cc2ccccc2N1C(=O)CCN1CCC(c2ccccn2)CC1 (racemic) | – | – | – | < 6.60 | – | inactive |
| Cc1ccc(N2CCN(CCC(=O)N3c4ccccc4CC3C(=O)N(C)C)CC2)c(C)c1 (racemic) | – | – | – | < 6.60 | – | 25% |
| Cc1ccccc1C1CCN(CCC(=O)N2c3ccccc3C[C@H]2C(=O)N(C)C)CC1 | 24 | 7.17 | 22 | 8.52 | 7.36 | – |
| CN(C)C(=O)C1Cc2ccccc2N1C(=O)CCN1CCN(C2CCCCCCC2)CC1 (racemic) | – | – | – | < 6.60 | – | 12% |

| Structure (SMILES) | half-life [1] [min] | pKi [2] | Ratio Ki [3] | pKi [4] | pIC50 [5] | inhibition [6] |
| --- | --- | --- | --- | --- | --- | --- |
| CN(C)C(=O)C1Cc2ccccc2N1C(=O)CCN1CCC(c2ccccc2F)CC1 (racemic) | – | – | – | 7.58 | – | – |
| CN(C)C(=O)[C@@H]1Cc2ccccc2N1C(=O)CCN1CCC(c2ccccc2)CC1 | 55 | 7.09 | 5.9 | 7.87 | 6.86 | – |
| CN(C)C(=O)C1Cc2ccccc2N1C(=O)CCN1CCCC(c2ccccc2)CC1 (racemic) | – | – | – | < 6.60 | – | 15% |
| CCOc1ccccc1N1CCN(CCC(=O)N2c3ccccc3CC2C(=O)N(C)C)CC1 (racemic) | – | 7.53 | 0.23 | 6.89 | – | – |
| CN(C)C(=O)C1Cc2ccccc2N1C(=O)CCN1CCN(c2cnccn2)CC1 (racemic) | – | 6.63 | – | < 6.60 | – | 37% |
| CN(C)C(=O)C1Cc2ccccc2N1C(=O)CCN1CCC(c2ccccc2)CC1 (racemic) | – | 6.30 | 19 | 7.58 | 5.64 | – |
| Cc1cccc(N2CCN(CCC(=O)N3c4ccccc4CC3C(=O)N(C)C)CC2)c1 (racemic) | – | – | – | < 6.60 | – | 13% |
| CN(C)C(=O)C1Cc2ccccc2N1C(=O)CCN1CCN(C2CCCCC2)CC1 (racemic) | – | < 6.35 | – | < 6.60 | – | 11% |
| CN(C)C(=O)C1Cc2ccccc2N1C(=O)CCN1Cc2ccccc2C1 (racemic) | – | – | – | < 6.60 | – | 16% |
| CN(C)C(=O)C1Cc2ccccc2N1C(=O)CCN1CCN(Cc2ccccc2)CC1 (racemic) | – | < 6.35 | – | < 6.60 | – | 11% |
| Cc1ccccc1N1CCN(CCC(=O)N2c3ccccc3CC2C(=O)N(C)C)CC1 (racemic) | – | 6.50 | 27 | 7.94 | – | – |
| CCC(CC)N1CCN(CCC(=O)N2c3ccccc3CC2C(=O)N(C)C)CC1 (racemic) | – | < 6.35 | – | 7.00 | – | – |
| CN(C)C(=O)C1Cc2ccccc2N1C(=O)CCN1CCC(C2CCCCC2)CC1 (racemic) | – | – | – | 6.54 | – | – |
| Cc1cc(F)ccc1C1CCN(CCC(=O)N2c3ccccc3C[C@H]2C(=O)N(C)C)CC1 | 43 | 6.86 | – | 8.42 | 7.38 | – |
| Cc1ccccc1C1CCN(CCC(=O)N2c3ccccc3CC2C(=O)N(C)C)CC1 (racemic) | – | 6.86 | 25 | 8.26 | 6.94 | – |
| CN(C)C(=O)C1Cc2ccccc2N1C(=O)CCN1CCc2ccccc2C1 (racemic) | – | – | – | < 6.60 | – | 11% |
